Assay outcomes from PubChem.
Redox H2O2 prof: compounds producing H2O2 with reducing agent – biochemical, NIH compound library profiling, artefact control for MLSCN library redox annotation, primary screen; activation, % at 10 µM; hit rate 0.03% among 200,000; DTT-dependent redox cycling H2O2, phenol red/HRP absorbance; 100% = 100 µM peroxide control, 0% = buffer;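 active = activation of at least 50% relative to the plate's high and low controls in the primary single-dose screen; inactive = activation below 50%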;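 note: compound incubated with DTT at 0.8 mM final as the reducing agent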
MPTP inh: blocks calcium-induced mitochondrial swelling. hit rate 1.4% among 360,000. inhibition, % at 10 µM. AID 602449. isolated mouse mitochondria, Ca2+ swelling absorbance, 30 min;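 active = inhibition of 50% or more, scaled per plate between neutral and stimulator controls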;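 note: 0% = DMSO wells given calcium and 100% = 1 mM EGTA wells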
L major viab: reduces viability of Leishmania major promastigotes; resazurin fluorescence viability; inhibition, % at 10 µM; hit rate 9% among 200,000; AID 1063; in the data active = inhibition above about 50%;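 note: promastigotes grown with compound for 44 hours at 28 °C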
Lipid droplet: hepatic lipid droplet formation modulation. AML12 mouse hepatocytes, oleate lipid droplets, BODIPY imaging. inhibition, % at 6.5 µM. hit rate 0.4% among 240,000;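 active = lipid droplet intensity inhibited by at least 50%, with more than 500 cells counted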
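material = mouse AML12 hepatocyte cell line, fixed after treatment | also added = 100 µM oleic acid challenge | doses = compound at 6.5 µM only | schedule = overnight exposure | technique = Image-based BODIPY and DAPI two-channel analysis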
T cruzi inh: blocks replication of Trypanosoma cruzi; T. cruzi beta-gal in NIH3T3, luminescence, 90 h; inhibition, % (test concentration not listed); hit rate 1.4% among 300,000;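 active = mean inhibition across valid replicates above about 55%, limit read from the data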;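 note: signal also drops with host cell toxicity which is not excluded here; 0% = plate median of DMSO wells and 100% = zero luminescence signal; higher percent means less beta-gal luminescence so fewer parasites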
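System: NIH/3T3 fibroblasts plus reporter T. cruzi. Medium: DMEM plus 2% FBS. Probe or stimulus: 5000 reporter trypomastigotes per well. Compound: single 50 nL compound addition per well in DMSO. Incubation: co-culture of at least 90 h after 3 h attachment. Detection: GalScreen β-gal luminescence, detergent lysis, 60 min. Evaluation: parasite load inhibition, %.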
Lipid drop inh: hepatic lipid droplet formation inhibition, confirmed. inhibition, % at 5.2 µM. hit rate 65% among 870. AML12 mouse hepatocytes, BODIPY lipid droplet imaging; droplets induced with 100 µM oleic acid. shares compounds with Lipid droplet;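 active = inhibition of lipid droplet metric at least 50%, with more than 300 cells in each of four replicates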;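 note: plate controls were DMSO with oleic acid for no effect and 5 µM Triacsin-C for full effect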
AML12 tox img: toxic to AML12 mouse hepatocytes in counter-screen. DAPI nuclear morphology cytotoxicity imaging; stronger effect = higher value; cells fed 100 µM oleate overnight. z-score at 5 µM. shares compounds with Lipid droplet. hit rate 3% among 870; in the data active = z-score above about 6.3;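 note: compound exposure lasted overnight at 37 °C before fixation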
AML12 tox ATP: AML12 hepatocyte cytotoxicity, confirmed. shares compounds with Lipid droplet. AML12 mouse hepatocyte viability, ATP luminescence; cells loaded with 100 µM oleic acid. cytotoxicity, % at 50 µM. 530 tested, under 10 active. AID 463219;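 active = cytotoxicity above 50% in each of four replicates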;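 note: compound exposure lasted overnight at 37 °C before the ATP read; 0% = DMSO-treated cells and 100% = wells with no cells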
Numbers without * were called inactive; / = no result shown. The sample as a whole holds a higher share of hits than the screen did.

SMILES	Redox H2O2 prof	MPTP inh	L major viab	Lipid droplet	T cruzi inh	Lipid drop inh	AML12 tox img	AML12 tox ATP
COc1ccc(C(=O)OC(C)C(=O)NC(C)CCc2ccccc2)cc1OC (stereo unspecified)	/	1	/	103*	3	107*	-0.018	14
COc1ccc(-n2c(=O)c3ccccc3n(CC(=O)Nc3cc(C)on3)c2=O)cc1OC	-3	-2	-6	52*	-15	31	-0.63	/
Cc1ccc(NC(=O)Cc2ccc3c(c2)CCCC3)cc1C	-1	4	1	53*	24	64*	0.49	9
COCCn1c(SCC(=O)N2CC(=O)Nc3ccccc32)nc2ccccc2c1=O	1	0	-6	26	-9	/	/	/
Cc1ccccc1S(=O)Cc1ccc(C(=O)N2CCN(C(=O)c3ccco3)CC2)o1 (stereo unspecified)	/	-1	/	15	-6	/	/	/
CCn1cc(C(=O)NCc2ccc(Cl)cc2)c(=O)c2cc(S(=O)(=O)N(C)C)ccc21	/	0	/	62*	-2	45	-0.85	19
Cc1cc(N2CCOCC2)n2nc(C)c(-c3ccccc3Cl)c2n1	/	0	/	78*	5	107*	-0.16	7
COc1ccc(S(=O)(=O)N2CCN(C)CC2)cc1Br	-7	1	0	/	-16	/	/	/
COc1ccc(CC(=O)OCC(=O)N2N=C(c3ccccc3)CC2c2ccc(OC)cc2)cc1 (stereo unspecified)	0	1	25	82*	8	107*	-0.45	/
CCCSC1=C(C#N)C(c2cccs2)C(C(=O)Nc2ccccc2)=C(C)N1 (stereo unspecified)	2	-2	89*	54*	41	93*	-0.17	-2
CCc1nnc(NC(=O)CCNC(=O)c2ccco2)s1	/	-1	/	13	-2	/	/	/
COc1ccc(-c2nnc3n2CCCCC3)cc1OC	/	-2	/	-8	-2	/	/	/
Cc1ccc2nc(CN(C)C(=O)[C@H]3O[C@@H](n4ccc(N)nc4=O)[C@H](O)[C@@H]3O)[nH]c2c1	/	-1	/	/	/	/	/	/
O=C(COC(=O)c1cncc(Br)c1)NCc1cccs1	/	-1	/	/	/	/	/	/
CC1=C(C(=O)OCC2CCCO2)C(c2ccc(Cl)c(Cl)c2)NC(=O)N1 (stereo unspecified)	0	1	-5	57*	-2	35	-0.64	/
COc1ccc(C(=O)OCC(=O)NC(C)CCc2ccccc2)c(OC)c1 (stereo unspecified)	/	-1	/	75*	-1	67	0.65	7
CC(=O)N1CCN(C(=O)c2ccc(Cl)c(S(=O)(=O)N3CCCCCC3)c2)CC1	/	0	/	/	/	/	/	/
OCC[C@@H]1C[C@H](O)[C@@H](O)[C@@]2(OCCCc3cc(C(F)(F)F)ccc32)O1	/	-3	/	/	/	/	/	/
CCCc1nc2ccccc2c(C(=O)OC(C)C(=O)NCc2ccc3c(c2)OCO3)c1CC (stereo unspecified)	0	2	13	84*	17	103*	-0.11	-6
CCO[C@H]1OC(C(=O)NCc2nc3ccccc3[nH]2)=C[C@@H](c2ccc3c(c2)OCO3)[C@@H]1CCCO	/	0	/	/	-12	/	/	/
Cc1ccccc1C(=O)NC1CCN(Cc2nnnn2C2CCCC2)CC1	1	-1	-2	63*	0	31	-0.19	/
CCN(CC)c1ccc(NC(=O)CCc2nnc3ccc(N4CCCC4)nn23)c(C)c1	/	-1	/	72*	13	98*	-0.66	13
CC(C)CC(NC(N)=O)C(=O)OCC(=O)N(Cc1ccccc1)Cc1ccccc1 (stereo unspecified)	1	0	1	9	/	/	/	/
C=CCN1C(=O)/C(=C\C=C2\N(C)c3ccccc3C2(C)C)SC1=S	3	22	20	91*	52	107*	-0.34	10
Fc1ccc(-c2cnn3c(-c4cccs4)ccnc23)cc1	0	2	4	63*	29	79*	-0.16	/
SMILES	Redox H2O2 prof	MPTP inh	L major viab	Lipid droplet	T cruzi inh	Lipid drop inh	AML12 tox img	AML12 tox ATP
COc1ccc(-c2cnc(SCC(=O)Nc3nc(C(C)(C)C)cs3)n2Cc2ccco2)cc1	0	1	25	64*	49	94*	1.4	-32
O=C(Nc1nc2ccsc2c(=O)s1)c1ccc(Cl)cc1	/	3	/	-12	13	/	/	/
COc1nccnc1NS(=O)(=O)c1ccc(NC(=O)c2cccc(C)c2)cc1	0	0	-3	12	-6	/	/	/
CC1CCCN(C2=C(NS(=O)(=O)c3ccc(Br)cc3)C(=O)c3ccccc3C2=O)C1 (stereo unspecified)	/	2	/	50*	33	112*	-1.2	23
COc1cccc(-c2nc(NCc3ccccc3)c3ccccc3n2)c1O	/	4	/	69*	37	55*	-0.68	-5
Cc1cc(C(=O)Nc2ccc(Br)cc2)c2ccccc2n1	/	1	/	-13	-1	/	/	/
Nc1cc(Nc2ccccc2)c2nonc2c1[N+](=O)[O-]	/	-1	/	101*	8	110*	0.69	3
O=C(Nc1ccccc1)C1=C[C@@H](C2CCCCC2)C[C@@H](OCc2ccc(CO)cc2)O1	0	-1	97*	53*	24	65*	-0.34	8
Clc1ccc(Cc2ccccn2)cc1	/	0	/	/	/	/	/	/
c1ccc2c(c1)CCCC2C1=NCCN1 (stereo unspecified)	3	1	0	53*	-15	21	-0.056	/
COc1cccc(N=CC=C2OC(C)(C)C(C)(C)O2)c1	-2	1	18	66*	22	12	-0.37	/
Cc1ccc(-c2nnc(OCc3cccnc3)c3ccccc23)cc1	0	-2	20	67*	18	86*	0.77	15
CC(=O)Nc1ccc(NC(=O)c2ccc(N(C)S(=O)(=O)c3ccc(C)cc3)cc2)cc1	/	0	/	-6	8	/	/	/
CN(C)c1ccc(/C=C/c2c([N+](=O)[O-])c(=O)n(C)c(=O)n2C)cc1	/	1	/	0	26	/	/	/
C/C(Cc1ccccc1)=N\NC(=O)CNC(=O)c1ccccc1O	/	1	/	2	-9	/	/	/
CCC1c2ccccc2C(=O)C1C(N)=O (stereo unspecified)	/	0	/	/	/	/	/	/
COc1ccc(C)cc1S(=O)(=O)N(CC(=O)O)c1ccc(C)cc1	0	-3	-1	53*	-6	12	-0.55	/
N#CCCN/N=C(/Cc1nc2ccccc2[nH]1)c1ccc(Cl)cc1	0	/	33	-28	12	/	/	/
O=C1C(NS(=O)(=O)c2cccs2)=C(N2CCN(c3cccc(Cl)c3)CC2)C(=O)c2ccccc21	1	4	99*	61*	35	112*	0.38	18
COc1ccc(Br)cc1S(=O)(=O)N(CC(=O)N1CCN(C)CC1)c1ccccc1	/	0	/	-5	-6	/	/	/
